ChEMBL document CHEMBL1806488, “Design, synthesis and biological evaluation of 2'-deoxy-2',2'-difluoro-5-halouridine phosphoramidate ProTides” (Bioorg Med Chem, 2011)

Tests used:
Human alphaherpesvirus 1 [1] = experiment: Antiviral activity against Herpes simplex virus 1 KOS infected in human HEL cells assessed as inhibition of virus-induced cytopathic effect after 4 days by microscopic analysis; type: functional, organism-based; conditions: Human alphaherpesvirus 1, KOS, 96 h
Human alphaherpesvirus 1 [2] = experiment: Antiviral activity against acyclovir-resistant TK-deficient Herpes simplex virus-1 KOS infected in human HEL cells assessed as inhibition of virus-induced cytopathic effect after 4 days by microscopic analysis; type: functional, organism-based; conditions: Human alphaherpesvirus 1, KOS, 96 h
Felid alphaherpesvirus 1 = experiment: Antiviral activity against Feline herpesvirus infected in cat CRFK cells assessed as inhibition of virus-induced cytopathic effect after 4 days by microscopic analysis; type: functional, organism-based; conditions: Felid alphaherpesvirus 1, CRFK, 96 h
Procedure, shortened: (§1)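 Confluent monolayers (CRFK for feline herpes virus; HEL for HSV-2 G) were inoculated with 100 CCID50 of virus in the presence of compound at 200, 40, 8, … μM. Cytopathicity was scored once it was complete in untreated infected controls.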

Human alphaherpesvirus 2 = experiment: Antiviral activity against Herpes simplex virus-2 G infected in human HEL cells assessed as inhibition of virus-induced cytopathic effect after 4 days by microscopic analysis; type: functional, organism-based; conditions: Human alphaherpesvirus 2, strain G, 96 h; procedure, shortened: as §1
Vaccinia virus = experiment: Antiviral activity against Vaccinia virus infected in human HEL cells assessed as inhibition of virus-induced cytopathic effect after 4 days by microscopic analysis; type: functional, organism-based; conditions: Orthopoxvirus vaccinia, 96 h
[3] = Cytotoxicity against human HEL cells assessed as alteration of normal cell morphology by microscopic analysis; type: cell-based
Procedure, shortened: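 Uninfected HEL cells were examined under the microscope. The minimum cytotoxic concentration is the lowest concentration causing a detectable alteration of normal cell morphology.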

[4] = Cytotoxicity against cat CRFK cells by colorimetric formazan-based MTS assay; type: cell-based, Felis catus
Human alphaherpesvirus 3 [5] = experiment: Antiviral activity against Varicella-zoster virus YS expressing thymidine kinase infected in human HEL cells assessed as reduction in the virus plaque formation; type: functional, organism-based; conditions: Human alphaherpesvirus 3, YS
Human alphaherpesvirus 3 [6] = experiment: Antiviral activity against Varicella-zoster virus OKA expressing thymidine kinase infected in human HEL cells assessed as reduction in the virus plaque formation; type: functional, cell-based; conditions: Human alphaherpesvirus 3, strain Oka vaccine
Human alphaherpesvirus 3 [7] = experiment: Antiviral activity against thymidine kinase-deficient Varicella-zoster virus 07-1 infected in human HEL cells assessed as reduction in the virus plaque formation; type: functional, organism-based; conditions: Human alphaherpesvirus 3, 07-1, HEL
Human alphaherpesvirus 3 [8] = experiment: Antiviral activity against thymidine kinase-deficient Varicella-zoster virus YS/R infected in human HEL cells assessed as reduction in the virus plaque formation; type: functional, organism-based; conditions: Human alphaherpesvirus 3, YS/R
Human betaherpesvirus 5 [9] = experiment: Antiviral activity against Human cytomegalovirus AD-169 infected in human HEL cells assessed as reduction in the virus plaque formation; type: functional, organism-based; conditions: Human betaherpesvirus 5, AD169, HEL
Procedure, shortened: (§2)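 HEL cells were infected with 100 PFU of HCMV (AD-169 or Davis) in the presence of compound.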

Human betaherpesvirus 5 [10] = experiment: Antiviral activity against Human cytomegalovirus Davis infected in human HEL cells assessed as reduction in the virus plaque formation; type: functional, organism-based; conditions: Human betaherpesvirus 5, Davis; procedure, shortened: as §2
HEL = experiment: Cytotoxicity against human HEL cells by colorimetric formazan-based MTS assay; type: cell-based
Thymidine kinase [11] = molecular target: T1, Thymidine kinase (Human alphaherpesvirus 1, UniProt Q9QNF7); experiment: Inhibition of Herpes simplex virus-1 thymidine kinase-mediated phosphorylation of [methyl-3H]dThd at 1 uM after 30 mins by scintillation counting
T1 sequence (Q9QNF7 whole entry): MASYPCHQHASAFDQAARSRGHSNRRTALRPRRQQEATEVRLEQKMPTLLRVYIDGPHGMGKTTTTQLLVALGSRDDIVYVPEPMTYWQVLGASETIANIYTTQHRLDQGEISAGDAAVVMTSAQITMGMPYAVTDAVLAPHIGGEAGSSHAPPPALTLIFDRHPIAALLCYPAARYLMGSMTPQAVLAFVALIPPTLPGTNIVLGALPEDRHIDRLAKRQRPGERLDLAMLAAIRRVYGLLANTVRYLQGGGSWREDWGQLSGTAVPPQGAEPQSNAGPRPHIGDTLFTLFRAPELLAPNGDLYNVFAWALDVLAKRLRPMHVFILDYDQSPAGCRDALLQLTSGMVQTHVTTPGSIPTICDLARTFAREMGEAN

[12] = Inhibition of Varicella-zoster virus thymidine kinase-mediated phosphorylation of [methyl-3H]dThd at 1 uM after 30 mins by scintillation counting; design: species or system Human alphaherpesvirus 3
Thymidine kinase [13] = molecular target: T2, Thymidine kinase (Feline herpesvirus 1, UniProt P13159); experiment: Inhibition of Feline herpesvirus thymidine kinase assessed as phosphorylation of 1 uM [methyl-3H]dThd after 30 mins by scintillation counting; design: species or system Felid alphaherpesvirus 1
T2 sequence (P13159 whole entry): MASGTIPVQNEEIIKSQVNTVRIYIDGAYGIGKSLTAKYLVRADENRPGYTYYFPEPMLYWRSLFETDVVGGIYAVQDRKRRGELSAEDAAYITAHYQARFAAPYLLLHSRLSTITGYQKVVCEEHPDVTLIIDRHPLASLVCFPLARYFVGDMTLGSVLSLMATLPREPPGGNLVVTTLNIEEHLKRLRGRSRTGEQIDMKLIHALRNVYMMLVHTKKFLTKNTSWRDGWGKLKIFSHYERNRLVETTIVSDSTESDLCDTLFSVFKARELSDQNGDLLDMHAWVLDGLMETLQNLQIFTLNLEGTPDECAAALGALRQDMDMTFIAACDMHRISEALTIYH

L1210 = experiment: Antiproliferation activity against mouse L1210 cells after 2 days by coulter counter; type: cell-based; conditions: L1210, 48 h
Procedure, shortened: (§3)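 L1210, FM3A, CEM or HeLa cells at 300,000–500,000 cells/mL were mixed 1:1 with compound dilutions. Incubation at 37 °C lasted 2 days (L1210, FM3A) or 3 days (CEM, HeLa), after which cells were counted with a Coulter counter.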

FM3A = experiment: Antiproliferation activity against mouse FM3A cells after 2 days by coulter counter; type: cell-based; conditions: 48 h; procedure, shortened: as §3
CCRF-CEM = experiment: Antiproliferation activity against human CEM cells after 3 days by coulter counter; type: cell-based; conditions: 72 h; procedure, shortened: as §3
HeLa = experiment: Antiproliferation activity against human HeLa cells after 3 days by coulter counter; type: cell-based; conditions: 72 h; procedure, shortened: as §3

Row | Structure (SMILES) | EC50 (Human alphaherpesvirus 1 [1]) [µM] | EC50 (Human alphaherpesvirus 1 [2]) [µM] | EC50 (Felid alphaherpesvirus 1) [µM] | EC50 (Human alphaherpesvirus 2) [µM] | EC50 (Vaccinia virus) [µM] | MCC [3] [µM] | CC50 ([4]; crfk) [µM] | EC50 (Human alphaherpesvirus 3 [5]) [µM] | EC50 (Human alphaherpesvirus 3 [6]) [µM] | EC50 (Human alphaherpesvirus 3 [7]) [µM] | EC50 (Human alphaherpesvirus 3 [8]) [µM] | EC50 (Human betaherpesvirus 5 [9]) [µM] | EC50 (Human betaherpesvirus 5 [10]) [µM] | CC50 (HEL) [µM] | IC50 (L1210) [µM] | IC50 (FM3A) [µM] | IC50 (CCRF-CEM) [µM] | IC50 (HeLa) [µM] | other results
1 | O=c1[nH]c(=O)n([C@@H]2O[C@H](CO)[C@@H](O)C2(F)F)cc1I | 16 | 20 | 1.2 | 64 | > 100 | > 50 | > 100 | 13 | 9.1 | > 50 | > 50 | > 50 | > 50 | > 100 | 302 | 409 | 154 | 230 | IC50 (Thymidine kinase [11]): 3.5 µM; IC50 [12]: 19 µM; IC50 (Thymidine kinase [13]): 38 µM
2 | O=c1[nH]c(=O)n([C@@H]2O[C@H](CO)[C@@H](O)C2(F)F)cc1Br | 15 | 73 | 2.4 | > 100 | > 100 | > 50 | > 100 | 23 | 11 | > 50 | > 50 | > 50 | > 50 | > 100 | > 500 | > 500 | > 500 | 458 | IC50 (Thymidine kinase [11]): 7.5 µM; IC50 [12]: 26 µM; IC50 (Thymidine kinase [13]): 34 µM
3 | O=c1[nH]c(=O)n([C@@H]2O[C@H](CO)[C@@H](O)C2(F)F)cc1Cl | 33 | 78 | 13 | ≥ 100 | > 100 | > 50 | > 100 | > 50 | ≥ 50 | > 50 | > 50 | > 50 | > 50 | > 100 | > 500 | > 500 | > 500 | ≥ 500 | IC50 (Thymidine kinase [11]): 22 µM; IC50 [12]: 35 µM; IC50 (Thymidine kinase [13]): 93 µM
4 | Cc1cn([C@@H]2O[C@H](CO)[C@@H](O)C2(F)F)c(=O)[nH]c1=O | 12 | 20 | > 100 | 39 | ≥ 100 | > 50 | > 100 | 10 | 5.8 | > 50 | > 50 | > 50 | > 50 | 100 | > 500 | > 500 | > 500 | > 500 | IC50 (Thymidine kinase [11]): 2.8 µM; IC50 [12]: 21 µM; IC50 (Thymidine kinase [13]): 85 µM
5 | C[C@H](NP(=O)(OC[C@H]1O[C@@H](n2cc(I)c(=O)[nH]c2=O)C(F)(F)[C@@H]1O)Oc1ccccc1)C(=O)OCc1ccccc1 (stereo partly specified) | 27 | ≥ 100 | 4.4 | 50 | 58 | > 100 | ≥ 70 | – | – | – | – | – | – | – | – | – | – | – | –
6 | COC(=O)[C@H](C)NP(=O)(OC[C@H]1O[C@@H](n2cc(I)c(=O)[nH]c2=O)C(F)(F)[C@@H]1O)Oc1ccccc1 (stereo partly specified) | > 100 | > 100 | 28 | > 100 | > 100 | > 50 | > 100 | – | > 50 | > 50 | – | > 50 | > 50 | 51 | 226 | 258 | 176 | 126 | –
7 | C[C@H](NP(=O)(OC[C@H]1O[C@@H](n2cc(I)c(=O)[nH]c2=O)C(F)(F)[C@@H]1O)Oc1cccc2ccccc12)C(=O)OCc1ccccc1 (stereo partly specified) | > 20 | > 20 | > 20 | > 20 | > 20 | > 50 | 36 | – | 8.5 | 37 | – | > 50 | > 50 | 49 | 23 | – | 21 | 29 | –
8 | COC(=O)[C@H](C)NP(=O)(OC[C@H]1O[C@@H](n2cc(I)c(=O)[nH]c2=O)C(F)(F)[C@@H]1O)Oc1cccc2ccccc12 (stereo partly specified) | > 100 | > 100 | > 20 | > 100 | > 100 | > 50 | 92 | 29 | 25 | > 50 | > 50 | > 50 | > 50 | ≥ 100 | 134 | 46 | 60 | 133 | –
9 | C[C@H](NP(=O)(OC[C@H]1O[C@@H](n2cc(Br)c(=O)[nH]c2=O)C(F)(F)[C@@H]1O)Oc1ccccc1)C(=O)OCc1ccccc1 (stereo partly specified) | > 100 | > 100 | 11.6 | > 100 | > 100 | > 50 | > 100 | – | 39 | > 50 | – | > 50 | > 50 | ≥ 50 | 50 | 91 | 104 | 148 | –
10 | C[C@H](NP(=O)(OC[C@H]1O[C@@H](n2cc(Cl)c(=O)[nH]c2=O)C(F)(F)[C@@H]1O)Oc1ccccc1)C(=O)OCc1ccccc1 (stereo partly specified) | > 100 | > 100 | > 100 | > 100 | > 100 | > 50 | > 100 | – | > 50 | > 50 | – | > 50 | > 50 | ≥ 100 | 175 | 226 | 196 | 200 | –
11 | Nc1nc2c(ncn2COCCO)c(=O)[nH]1 [ACYCLOVIR] | – | – | 1 | – | > 250 | > 250 | – | – | – | – | – | – | – | > 400 | – | – | – | – | CC50 ([4]; CRFK cells): > 100 µM
12 | O=c1[nH]c(=O)n([C@H]2C[C@H](O)[C@@H](CO)O2)cc1/C=C/Br [BRIVUDINE] | – | – | 30 | – | 10 | ≥ 250 | > 100 | – | 0.03 | ≥ 60 | > 150 | – | – | 512 | – | – | – | – | –
13 | Nc1ccn(C[C@@H](CO)OCP(=O)(O)O)c(=O)n1 [CIDOFOVIR] | – | – | 1.3 | – | 10 | > 250 | – | – | – | – | – | – | – | – | – | – | – | – | CC50 ([4]; CRFK cells): > 100 µM
14 | Nc1nc2c(ncn2COC(CO)CO)c(=O)[nH]1 [GANCICLOVIR] | – | – | – | – | > 100 | > 100 | – | – | – | – | – | – | – | – | – | – | – | – | –
